A selection: hits, their analogues and other compounds. The true share with any hit is near 4%.
XBP1 UPR activ: adaptive UPR (XBP1) activation; CHO-XBP1 luciferase reporter, IRE1-XBP1 UPR activation, luminescence; percent of tunicamycin response, DMSO as zero; activation, % at 20 µM; actives 0.33% (n = 330,000);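 active = versus positive control, 20 µM dose yields 30% or more activation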;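 also: 100% = tunicamycin at 10 µg/mL and 0% = DMSO only wells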
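Test system: CHO-XBP1 luciferase reporter cells | Buffer or medium: Serum-containing F12 medium, 10% FBS | Schedule: 6 h compound exposure at 37 °C, 5% CO2 | Detection: Steady-Glo luciferase glow luminescence, 10 min after reagent addition | Read-out basis: Activation, % of tunicamycin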
ABHD5 PLIN5 PPI: ABHD5-PLIN5 protein interaction inhibition. Split G. princeps luciferase complementation, luminescence, 4 h. actives 0.78% (n = 360,000). inhibition, % at 4 µM. AID 602281;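 active = inhibition above the mean inhibition across every tested compound plus 3 SD, cut at about 22% in these data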;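 also: 0% = DMSO only wells and the 100% control is not disclosed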
Mdm2 MdmX PPI: disrupts the human Mdm2-MdmX interaction; O15151+Q00987; SaOS-2 split-luciferase Mdm2/MdmX complementation, luminescence; inhibition, % at 8 µM; actives 3% (n = 330,000); AID 485346;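 active = inhibition of at least 50% at 8 µM in the primary screen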
Target sequence (O15151 whole entry, looked up): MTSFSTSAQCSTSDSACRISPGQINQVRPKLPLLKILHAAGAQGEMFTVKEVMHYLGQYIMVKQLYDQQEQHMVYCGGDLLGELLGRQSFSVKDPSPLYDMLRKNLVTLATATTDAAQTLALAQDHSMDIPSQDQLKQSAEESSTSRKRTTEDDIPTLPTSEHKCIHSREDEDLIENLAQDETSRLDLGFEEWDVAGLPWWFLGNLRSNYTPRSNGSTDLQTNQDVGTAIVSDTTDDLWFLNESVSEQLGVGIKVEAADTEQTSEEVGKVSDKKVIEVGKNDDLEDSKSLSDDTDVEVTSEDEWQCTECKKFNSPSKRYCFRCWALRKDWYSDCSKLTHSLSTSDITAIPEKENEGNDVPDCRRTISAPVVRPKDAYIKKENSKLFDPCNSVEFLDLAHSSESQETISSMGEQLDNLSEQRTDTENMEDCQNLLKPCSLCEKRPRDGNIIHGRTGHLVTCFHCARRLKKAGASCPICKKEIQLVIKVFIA
Target sequence (Q00987 whole entry, looked up): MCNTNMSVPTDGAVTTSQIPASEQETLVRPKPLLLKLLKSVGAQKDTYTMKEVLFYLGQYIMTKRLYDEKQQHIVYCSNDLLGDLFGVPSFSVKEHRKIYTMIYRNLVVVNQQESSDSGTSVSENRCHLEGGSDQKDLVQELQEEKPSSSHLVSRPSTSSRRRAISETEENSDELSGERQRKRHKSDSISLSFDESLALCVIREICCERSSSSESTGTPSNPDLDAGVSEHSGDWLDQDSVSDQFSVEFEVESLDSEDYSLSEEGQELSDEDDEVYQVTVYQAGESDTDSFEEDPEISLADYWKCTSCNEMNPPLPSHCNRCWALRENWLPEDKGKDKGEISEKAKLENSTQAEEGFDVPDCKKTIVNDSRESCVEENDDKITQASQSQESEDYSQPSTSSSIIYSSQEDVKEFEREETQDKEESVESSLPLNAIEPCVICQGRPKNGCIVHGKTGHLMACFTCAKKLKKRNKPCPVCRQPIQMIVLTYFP
Granule exo inh: lytic granule exocytosis inhibition. TALL-104 LAMP-1 surface exposure, flow cytometry; cells stimulated with thapsigargin and PMA. inhibition, % at 10 µM. actives 0.66% (n = 360,000). AID 651702;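 active = inhibition above about 55%, limit read from the data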
CHOP UPR activ: apoptotic UPR (CHOP) activation; CHO-CHOP luciferase reporter, luminescence; percent of tunicamycin response over DMSO baseline; activation, % at 10 µM; actives 0.34% (n = 330,000); AID 449763;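 active = at 10 µM dose, activation of 40% or more, normalized to positive control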;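 also: 100% = tunicamycin at 10 µg/mL and 0% = DMSO alone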
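assay system = CHO CHOP reporter cells | amount = 500 CHO-CHOP cells per well | buffer or medium = F12 with 10% FBS | incubation = 16-18 h cell attachment, then 6 h compound exposure, 37 °C | detection = luminescence read with Steady-Glo | read-out = percent activation relative to tunicamycin control | controls = tunicamycin high control, DMSO low control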
UPR XBP1 confirm: confirmation of adaptive unfolded protein response (XBP1) activators; shares compounds with XBP1 UPR activ; CHO-XBP1 IRE1-XBP1 luciferase reporter, luminescence; activation, % at 20 µM; actives 63% (n = 1,000); AID 485299;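 active = reporter signal at least 30% of the positive control's activation in two or more of four replicate wells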;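 also: plate controls were DMSO negative control for no effect and tunicamycin 10 µg/mL positive control for full effect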
* marks the source's active call; other numbers are inactive results; · = no result given.

SMILES	XBP1 UPR activ	ABHD5 PLIN5 PPI	Mdm2 MdmX PPI	Granule exo inh	CHOP UPR activ	UPR XBP1 confirm
COc1ccc(OC)c(NC(=O)Cc2c(C(=O)O)n(C)c3ccccc23)c1	-3.3	-11.0	1.6	-0.6	-2.1	·
Cc1cc(C)c2sc(N(CCN(C)C)C(=O)c3c(F)cccc3F)nc2c1	0.9	21.6	15.7	-2.2	0.0	·
Cc1ccc(NC(=O)CSc2ccccc2NC(=O)c2cccc(Cl)c2)cc1Cl	35.6*	-2.5	26.6	-3.2	7.5	17.5
CC(C)(O)[C@@H]1CC(=O)[C@]2(C)[C@H](CC[C@@]3(C)[C@H](c4ccoc4)OC(=O)[C@H]4O[C@]432)[C@@]1(C)/C=C\C(=O)O	-1.1	0.7	-2.8	23.7	-0.8	·
CN(C)c1ccc(/C=N/NC(=O)c2nnn(-c3nonc3N)c2CN2CCCCCC2)cc1	59.1*	-2.5	1.0	1.9	24.2	20.4
O=S(=O)(c1cccc(Cl)c1Cl)N1CCN(C(=S)NCCCN2CCOCC2)CC1	-2.9	5.2	-3.2	-1.6	0.7	·
CC(C)(C)c1csc(NC(=O)c2ccc(Cl)s2)n1	30.2*	-4.7	26.8	-4.3	6.9	32.6*
COc1ccc(-c2nn(-c3ccccc3)cc2/C=C/C(=O)OCC(=O)Nc2cccc(C#N)c2)cc1	66.3*	-4.7	29.0	-4.8	14.7	96.8*
COc1ccccc1CC(=O)Nc1ccc(-c2noc(COc3ccc(Cl)c(C)c3)n2)cc1	31.1*	-4.5	5.7	-0.7	6.4	7.8
O=[N+]([O-])c1cc(-c2ccc(/C=N/c3nc4ccccn4c3-c3ccco3)o2)ccc1Cl	100.9*	12.4	38.9	-0.8	18.4	98.2*
O=C(NC(=S)Nc1cccnc1)c1cccs1	-2.6	15.1	7.5	-1.7	0.1	·
C=CCn1c(NC(=O)c2ccccc2Cl)c(C#N)c2nc3ccccc3nc21	35.2*	-41.8	20.6	29.3	0.2	-0.7
N#Cc1cc2c(nc1SCC(=O)Nc1sc3c(c1C#N)CCC3)CCCC2	51.4*	-1.2	33.0	-1.9	7.5	29.7*
Cn1c(-c2ccccc2)c(/C=N/NC(=O)c2ccc(O)cc2)c2ccccc21	34.6*	-1.2	48.0	-5.8	11.0	62.9*
O=C(Oc1ccc2c(c1)OCC2=O)c1ccccc1	37.3*	7.2	-5.5	-2.0	7.2	24.0
CC(C)C(=O)NC(c1ccc(N(C)C)cc1)c1c(O)ccc2ccccc12 (centres undefined)	-2.9	5.1	-13.5	11.6	-2.2	·
Cc1c[nH]c2cccc(OCC(O)CNC(C)(C)C)c12 (centres undefined)	-1.7	1.6	-28.5	-3.5	-1.4	·
Cc1cc(NC(=O)CSc2nnc(-c3c[nH]c4ccccc34)n2-c2ccc(Cl)cc2)no1	40.4*	0.0	14.3	-2.3	4.1	9.0
COc1cc([N+](=O)[O-])ccc1NC(=S)NNC(=O)c1ccc2c(c1)OCO2	30.1*	-5.8	27.7	3.4	-1.0	0.1
O=[N+]([O-])c1ccc(N/N=C/c2ccc(O)c(O)c2O)c(S(=O)(=O)N2CCOCC2)c1	0.2	-12.5	18.4	3.4	6.5	·
N=c1c(S(=O)(=O)c2ccccc2)cc2c(=O)n3ccccc3nc2n1C1CCCC1	30.2*	11.2	47.1	49.3	0.8	23.2
CNC(=S)N/N=C/c1cc(Br)c(OCc2ccncc2)c(OC)c1	-0.6	5.0	25.9	-7.6	0.9	·
COc1ccc(-c2cc(C(F)F)n3ncc(C(=O)N4CCc5ccccc5C4)c3n2)cc1	37.6*	1.5	44.8	5.4	-1.1	72.6*
CCc1cc2c(NCCC(=O)O)ncnc2s1	-2.5	2.3	5.8	0.5	-0.5	·
CC(=O)[C@H]1CC[C@H]2[C@@H]3CCC4=CC(=O)CC[C@]4(C)[C@H]3CC[C@]12C	-6.5	5.0	25.3	-4.8	2.5	·
SMILES	XBP1 UPR activ	ABHD5 PLIN5 PPI	Mdm2 MdmX PPI	Granule exo inh	CHOP UPR activ	UPR XBP1 confirm
CC1=C(C(=O)N(C)C)CC(CC(=O)NCCCCc2ccccc2)C(=O)N1CCC1=CCCCC1 (centres undefined)	·	-0.3	·	-1.4	·	·
CCc1noc(C)c1C(=O)NC1CCCc2c1cnn2-c1cc(C)cc(C)c1 (centres undefined)	-5.3	7.5	19.2	-11.8	2.0	·
O=C(Nc1cccc2ccccc12)NC1CCCCC1	-5.3	-1.6	15.1	-3.9	-0.1	·
Cc1ccc2c(=O)[nH]c(Nc3nc(C)cc(-c4ccccc4)n3)nc2c1	32.8*	-0.9	28.3	0.8	8.1	42.7*
CC1CCN(Cc2c(C(=O)N/N=C/c3ccc(C(C)C)cc3)nnn2-c2nonc2N)CC1	35.8*	2.0	-4.8	16.4	2.5	74.3*
COc1ccccc1C1C([N+](=O)[O-])=CC([N+](=O)[O-])=CN1C (centres undefined)	51.3*	2.9	1.2	-3.3	25.5	0.4
CCn1c(/C=C/c2ccc(O)c(O)c2)nc2ccccc2c1=O	37.2*	6.8	6.8	-2.0	37.0	20.5
Cc1ccc(N(C)S(=O)(=O)c2cccc(C(=O)NCCCN3CCCC3=O)c2)cc1	-0.3	-11.8	7.3	3.3	-1.8	·
Cc1cc(NC(=O)/C(C#N)=C/c2ccc(-c3ccc(SC(F)F)cc3)o2)n(-c2ccccc2)n1	36.9*	2.4	-1.0	6.7	35.5	34.0*
CC(=O)N=c1sccn1CC(O)c1ccccc1 (centres undefined)	-4.4	1.8	8.3	4.6	-0.4	·
COc1ccc(C(CCNCc2ccccc2)c2ccc(F)cc2)cc1 (centres undefined)	48.2*	8.1	45.7	8.7	0.6	71.3*
O=C(Nc1ccc(SC(F)F)cc1)c1cc(-c2ccncc2)nc2ccccc12	63.5*	-14.1	34.5	4.9	8.4	48.2*
Cc1ccc(Cn2c(SCC(=O)Nc3cc(C)on3)nc3ccccc3c2=O)cc1	52.5*	-6.5	4.3	1.3	2.0	48.4*
Cc1ccc(NC(=O)/C(C#N)=C(\N)C(Cl)(Cl)Cl)nc1	30.0	5.3	9.9	-2.0	24.8	-4.5
COc1ccc(N(C(=O)Cn2nnc(-c3ccccc3F)n2)C(C(=O)NCC2CCCO2)c2ccc(Cl)cc2)cc1 (centres undefined)	41.5*	5.6	43.4	-1.2	4.5	3.1
CCn1c(=O)c2cc(C(=O)NC(C)C)sc2c2ccccc21	2.9	-5.9	36.1	2.2	-0.7	·
Cc1cc(C)nc(NS(=O)(=O)c2ccc(NC(=O)c3cc4c(=O)n5cccc(C)c5nc4n3C)cc2)n1	100.8*	3.4	11.6	15.3	9.9	3.7
Cc1nc2c(N=Nc3ccccc3F)c(N)nn2c(N)c1C#N	44.3*	1.7	25.1	0.4	15.1	21.2
O=C(O)c1ccc(NC(=S)NC2CCCCC2)cc1	0.6	5.0	5.1	-3.6	0.3	·
O=[N+]([O-])c1ncccc1Oc1nc(-c2cccnc2)nc2ccccc12	6.6	1.1	16.1	-3.8	0.3	·
O=C(N/N=C/c1cc(Br)ccc1O)c1ccncc1	-1.2	-3.1	20.4	-5.4	0.3	·

High-throughput results as filed in PubChem BioAssay.
